ChEMBL document CHEMBL1141852, “Two auronols from Pseudolarix amabilis” (1999)
In brackets after ≈: the same amount, converted by molar mass. Activity calls are given as the source filed them. No cut-off for these calls is given here.

Tests used:
Candida albicans = assay: Antimicrobial activity against Candida albicans; format: functional
Outline: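 Broth microdilution in 96-well plates. Inoculum was a 24 h Candida albicans culture diluted in Sabouraud dextrose broth. Incubation was at 30 or 37 °C. MIC was taken as the lowest concentration giving at least 80% growth inhibition.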

[1] = test system: Trichophyton mentagrophytes; assay: Antimicrobial activity against Trichophyton mentagrophytes; format: functional
Outline: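 Microdilution in 96-well plates. The Trichophyton mentagrophytes inoculum was spores scraped from fungal growth into Mycophil broth. Pure compounds were tested at final 50 down to 0.20 µg/mL in twofold steps. Incubation was at 30 or 37 °C. MIC was taken as the lowest concentration inhibiting at least 80% of growth.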

| MIC (Candida albicans) [µg/mL] | MIC [1] [µg/mL] | Compound | Activity (Candida albicans) | Activity [1] | MFC (Candida albicans) [µg/mL] |
| --- | --- | --- | --- | --- | --- |
|  |  | CC(=O)O[C@]12CCC(C)=CC[C@]13CC[C@H]2[C@@](C)(/C=C/C=C(\C)C(=O)O[C@@H]1O[C@H](CO)[C@@H](O)[C@H](O)[C@H]1O)OC3=O | inactive | inactive |  |
| 3.12 (≈ 7.23 µM) |  | COC(=O)C1=CC[C@@]23CC[C@@H]([C@@](C)(/C=C/C=C(\C)C(=O)O)OC2=O)[C@@]3(OC(C)=O)CC1 [PSEUDOLARIC ACID B] |  |  | 6.25 (≈ 14.5 µM) |
|  |  | C/C(=C\C=C\[C@@]1(C)OC(=O)[C@]23CC=C(C(=O)O)CC[C@]2(O)[C@H]1CC3)C(=O)O | inactive | inactive |  |
|  |  | C[C@@H]1[C@H](O)[C@@H](C)/C=C/C=C/C=C/C=C/C=C/C=C/C=C/[C@H](O[C@@H]2O[C@H](C)[C@@H](O)[C@H](N)[C@@H]2O)C[C@@H]2O[C@](O)(C[C@@H](O)C[C@@H](O)[C@H](O)CC[C@@H](O)C[C@@H](O)CC(=O)O[C@H]1C)C[C@H](O)[C@H]2C(=O)O [AMPHOTERICIN B] |  | inactive | 0.39 (≈ 0.422 µM) |
|  |  | COC(=O)C1=CC[C@@]23CC[C@@H]([C@@](C)(/C=C/C=C(\C)C(=O)O[C@@H]4O[C@H](CO)[C@@H](O)[C@H](O)[C@H]4O)OC2=O)[C@@]3(OC(C)=O)CC1 | inactive | inactive |  |
|  |  | O=C1c2c(O)cc(O)cc2OC1(O)Cc1cc(O)c(O)c(O)c1 (configuration not stated) | inactive | inactive |  |
|  |  | COc1c(O)cc(CC2(O)Oc3cc(O)cc(O)c3C2=O)cc1O (configuration not stated) | inactive | inactive |  |
|  |  | COC(=O)C1=CC[C@@]23CC[C@@H]([C@@](C)(/C=C/C=C(\C)C(=O)O)OC2=O)[C@@]3(O)CC1 | inactive | inactive |  |
|  | 50 (≈ 157 µM) | O=c1c(O)c(-c2cc(O)c(O)c(O)c2)oc2cc(O)cc(O)c12 [MYRICETIN] |  |  |  |
